Measurements reported in ChEMBL document CHEMBL4033785, “Increased Potency and Selectivity for Group III Metabotropic Glutamate Receptor Agonists Binding at Dual sites” (J Med Chem, 2018).
Calls of active or inactive are those of the source. The calls are words filed in the database; no cut-off is given here.

Legend:
Homo sapiens [1] = organism: Homo sapiens; experiment: (§1) Selectivity ratio of EC50 for mGlu8 (unknown origin) expressed in HEK293 cells coexpressing chimeric Gq/i protein assessed as [3H]inositol phosphate accumulation to EC50 for mGlu4 (unknown origin) expressed in HEK293 cells coexpressing chimeric Gq/i protein assessed as [3H]inositol phosphate accumulation; type: cell-based
In short: (§2)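 Ratio of mGlu8 EC50 to mGlu4 EC50, both from the same functional assay. Both receptors were co-expressed in HEK293 cells with chimeric G-protein and EAAT3 and read by 3H-IP accumulation or by Fluo-4 Ca2+ release.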

[2] = molecular target: T1, Metabotropic glutamate receptor 8 (Homo sapiens, UniProt O00222); experiment: Agonist activity at mGlu8 (unknown origin) expressed in HEK293 cells coexpressing chimeric Gq/i protein assessed as [3H]inositol phosphate accumulation after 30 mins by scintillation and luminescence counting method; type: functional, cell-based
T1 sequence (O00222 whole entry): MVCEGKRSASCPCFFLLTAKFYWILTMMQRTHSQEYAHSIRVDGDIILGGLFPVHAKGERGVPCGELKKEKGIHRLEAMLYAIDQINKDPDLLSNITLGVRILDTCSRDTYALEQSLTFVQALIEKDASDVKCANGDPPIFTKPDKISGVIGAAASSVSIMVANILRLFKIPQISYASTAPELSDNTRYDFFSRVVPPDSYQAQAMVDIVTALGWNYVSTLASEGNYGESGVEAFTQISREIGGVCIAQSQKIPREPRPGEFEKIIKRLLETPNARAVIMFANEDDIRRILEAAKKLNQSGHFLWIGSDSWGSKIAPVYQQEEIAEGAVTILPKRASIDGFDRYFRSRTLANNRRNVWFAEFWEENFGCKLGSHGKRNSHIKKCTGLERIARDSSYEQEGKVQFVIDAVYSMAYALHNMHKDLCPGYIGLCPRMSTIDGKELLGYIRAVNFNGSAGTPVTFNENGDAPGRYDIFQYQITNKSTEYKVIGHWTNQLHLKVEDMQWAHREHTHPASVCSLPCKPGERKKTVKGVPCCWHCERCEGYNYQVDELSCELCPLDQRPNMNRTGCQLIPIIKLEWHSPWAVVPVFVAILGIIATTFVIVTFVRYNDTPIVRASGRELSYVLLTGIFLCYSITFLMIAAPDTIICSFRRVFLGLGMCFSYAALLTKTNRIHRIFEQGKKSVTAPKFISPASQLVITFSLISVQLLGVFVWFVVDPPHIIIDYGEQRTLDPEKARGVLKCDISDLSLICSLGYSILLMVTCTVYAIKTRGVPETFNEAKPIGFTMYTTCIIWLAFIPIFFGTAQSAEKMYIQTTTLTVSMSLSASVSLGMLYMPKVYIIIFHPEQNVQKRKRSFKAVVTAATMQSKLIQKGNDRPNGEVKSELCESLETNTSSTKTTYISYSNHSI
In short: (§3)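 Receptor transiently co-expressed in HEK293 cells (electroporation) with chimeric G-protein and glutamate transporter EAAT3. Cells labelled overnight with 3H-myoinositol, stimulated with agonist 30 min, lysed 1 h in cold 0.1 M formic acid. 3H-IP isolated on Dowex ion exchange and counted. IP expressed relative to IP plus membrane radioactivity. Points in triplicate; EC50 from Hill-equation fit.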

[3] = molecular target: T1, Metabotropic glutamate receptor 8; experiment: Agonist activity at mGlu8 (unknown origin) expressed in HEK293 cells coexpressing chimeric Gq/i protein assessed as increase in intracellular calcium accumulation by Fluo-4 AM dye based fluorescence assay; type: functional, cell-based
[4] = molecular target: T2, Metabotropic glutamate receptor 6 (Homo sapiens, UniProt O15303); experiment: Agonist activity at mGlu6 (unknown origin) expressed in HEK293 cells coexpressing chimeric Gq/i protein assessed as [3H]inositol phosphate accumulation after 30 mins by scintillation and luminescence counting method; type: functional, cell-based; in short: as §3
T2 sequence (O15303 whole entry): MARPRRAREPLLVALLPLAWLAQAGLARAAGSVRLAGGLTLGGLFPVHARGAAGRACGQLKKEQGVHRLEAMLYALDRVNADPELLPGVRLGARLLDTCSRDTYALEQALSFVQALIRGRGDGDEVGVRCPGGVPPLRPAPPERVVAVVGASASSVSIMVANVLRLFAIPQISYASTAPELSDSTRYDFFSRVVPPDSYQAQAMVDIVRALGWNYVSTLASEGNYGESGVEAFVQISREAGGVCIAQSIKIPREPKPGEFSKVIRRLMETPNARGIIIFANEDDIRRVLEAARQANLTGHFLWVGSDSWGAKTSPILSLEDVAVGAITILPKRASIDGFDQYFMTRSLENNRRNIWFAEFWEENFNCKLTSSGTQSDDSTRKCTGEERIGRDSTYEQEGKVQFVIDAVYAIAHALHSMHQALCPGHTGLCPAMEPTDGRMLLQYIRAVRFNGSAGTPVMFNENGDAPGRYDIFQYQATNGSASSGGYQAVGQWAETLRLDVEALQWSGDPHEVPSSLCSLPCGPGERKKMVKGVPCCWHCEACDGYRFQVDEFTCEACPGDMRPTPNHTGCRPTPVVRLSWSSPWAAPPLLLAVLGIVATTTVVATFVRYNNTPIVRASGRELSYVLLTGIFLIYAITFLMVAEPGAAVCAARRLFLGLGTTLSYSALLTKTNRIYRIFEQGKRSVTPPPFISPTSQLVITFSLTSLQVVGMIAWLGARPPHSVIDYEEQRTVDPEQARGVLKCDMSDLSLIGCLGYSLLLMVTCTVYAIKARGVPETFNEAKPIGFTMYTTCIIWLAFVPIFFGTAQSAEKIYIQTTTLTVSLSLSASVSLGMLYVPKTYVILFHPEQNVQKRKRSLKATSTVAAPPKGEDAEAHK

[5] = molecular target: T2, Metabotropic glutamate receptor 6; experiment: Agonist activity at mGlu6 (unknown origin) expressed in HEK293 cells coexpressing chimeric Gq/i protein assessed as increase in intracellular calcium accumulation by Fluo-4 AM dye based fluorescence assay; type: functional, cell-based
Homo sapiens [6] = organism: Homo sapiens; experiment: as §1, with “increase in intracellular calcium” for “[3H]inositol phosphate”; type: cell-based; in short: as §2
[7] = molecular target: T3, Metabotropic glutamate receptor 7 (Homo sapiens, UniProt Q14831); experiment: Agonist activity at mGlu7 (unknown origin) expressed in HEK293 cells coexpressing chimeric Gq/i protein assessed as [3H]inositol phosphate accumulation at 300 uM after 30 mins by scintillation and luminescence counting method; type: functional, cell-based; in short: as §3
T3 sequence (Q14831 whole entry): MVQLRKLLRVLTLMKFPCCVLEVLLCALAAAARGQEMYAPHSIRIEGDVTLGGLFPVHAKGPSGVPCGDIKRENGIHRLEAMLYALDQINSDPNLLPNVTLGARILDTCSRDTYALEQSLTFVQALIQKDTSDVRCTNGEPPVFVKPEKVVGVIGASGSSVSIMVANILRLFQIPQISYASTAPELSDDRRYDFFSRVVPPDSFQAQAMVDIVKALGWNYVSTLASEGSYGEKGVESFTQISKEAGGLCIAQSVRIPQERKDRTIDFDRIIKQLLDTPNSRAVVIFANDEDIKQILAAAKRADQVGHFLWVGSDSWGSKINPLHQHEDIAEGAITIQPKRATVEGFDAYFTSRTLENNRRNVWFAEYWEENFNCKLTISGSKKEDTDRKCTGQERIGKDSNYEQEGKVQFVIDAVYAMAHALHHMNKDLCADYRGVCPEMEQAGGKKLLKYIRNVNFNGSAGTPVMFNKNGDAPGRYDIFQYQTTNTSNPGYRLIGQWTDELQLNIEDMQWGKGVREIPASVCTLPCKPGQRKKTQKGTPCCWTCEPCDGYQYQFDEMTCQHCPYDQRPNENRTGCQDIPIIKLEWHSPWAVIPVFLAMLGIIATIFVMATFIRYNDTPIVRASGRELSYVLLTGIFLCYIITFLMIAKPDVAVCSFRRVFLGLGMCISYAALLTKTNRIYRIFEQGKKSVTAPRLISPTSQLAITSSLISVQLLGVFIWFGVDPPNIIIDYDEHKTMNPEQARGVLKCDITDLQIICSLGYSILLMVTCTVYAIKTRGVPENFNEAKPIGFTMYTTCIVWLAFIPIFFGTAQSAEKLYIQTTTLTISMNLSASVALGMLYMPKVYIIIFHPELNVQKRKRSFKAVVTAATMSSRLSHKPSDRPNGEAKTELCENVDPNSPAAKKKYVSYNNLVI

[8] = molecular target: T4, Metabotropic glutamate receptor 4 (Homo sapiens, UniProt Q14833); experiment: Agonist activity at mGlu4 (unknown origin) expressed in HEK293 cells coexpressing chimeric Gq/i protein assessed as increase in intracellular calcium accumulation by Fluo-4 AM dye based fluorescence assay; type: functional, cell-based
T4 sequence (Q14833 whole entry): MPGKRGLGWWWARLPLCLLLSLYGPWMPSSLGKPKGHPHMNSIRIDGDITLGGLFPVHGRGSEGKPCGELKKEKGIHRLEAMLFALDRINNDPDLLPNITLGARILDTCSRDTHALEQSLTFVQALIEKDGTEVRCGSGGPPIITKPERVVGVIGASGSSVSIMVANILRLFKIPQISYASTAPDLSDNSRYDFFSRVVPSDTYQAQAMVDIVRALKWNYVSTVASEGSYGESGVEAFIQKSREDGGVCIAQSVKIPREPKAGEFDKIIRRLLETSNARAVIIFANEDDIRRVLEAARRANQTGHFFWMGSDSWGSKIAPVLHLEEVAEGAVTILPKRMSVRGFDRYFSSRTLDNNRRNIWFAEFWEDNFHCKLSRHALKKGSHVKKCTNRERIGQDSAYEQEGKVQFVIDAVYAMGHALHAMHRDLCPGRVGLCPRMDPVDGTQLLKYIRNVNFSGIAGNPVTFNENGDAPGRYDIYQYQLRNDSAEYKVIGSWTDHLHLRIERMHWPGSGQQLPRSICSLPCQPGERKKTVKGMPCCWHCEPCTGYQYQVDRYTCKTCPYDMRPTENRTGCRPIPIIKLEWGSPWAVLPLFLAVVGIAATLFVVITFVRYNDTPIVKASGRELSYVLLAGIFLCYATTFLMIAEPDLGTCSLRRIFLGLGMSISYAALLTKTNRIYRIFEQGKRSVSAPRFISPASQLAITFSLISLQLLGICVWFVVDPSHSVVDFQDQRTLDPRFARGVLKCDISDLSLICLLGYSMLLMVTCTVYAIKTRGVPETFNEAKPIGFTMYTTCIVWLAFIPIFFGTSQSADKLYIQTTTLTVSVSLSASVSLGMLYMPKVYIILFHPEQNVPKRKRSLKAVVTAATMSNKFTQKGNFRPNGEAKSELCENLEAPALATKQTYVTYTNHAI

[9] = molecular target: T3, Metabotropic glutamate receptor 7; experiment: Agonist activity at mGlu7 (unknown origin) expressed in HEK293 cells coexpressing chimeric Gq/i protein assessed as [3H]inositol phosphate accumulation after 30 mins by scintillation and luminescence counting method; type: functional, cell-based; in short: as §3
[10] = molecular target: T5, Metabotropic glutamate receptor 4 (Rattus norvegicus, UniProt P31423); experiment: Agonist activity at mGlu4 in Wistar rat striatum assessed as decrease in striatal GABAergic inhibitory post-synaptic potential by whole cell patch clamp assay
T5 sequence (P31423 whole entry): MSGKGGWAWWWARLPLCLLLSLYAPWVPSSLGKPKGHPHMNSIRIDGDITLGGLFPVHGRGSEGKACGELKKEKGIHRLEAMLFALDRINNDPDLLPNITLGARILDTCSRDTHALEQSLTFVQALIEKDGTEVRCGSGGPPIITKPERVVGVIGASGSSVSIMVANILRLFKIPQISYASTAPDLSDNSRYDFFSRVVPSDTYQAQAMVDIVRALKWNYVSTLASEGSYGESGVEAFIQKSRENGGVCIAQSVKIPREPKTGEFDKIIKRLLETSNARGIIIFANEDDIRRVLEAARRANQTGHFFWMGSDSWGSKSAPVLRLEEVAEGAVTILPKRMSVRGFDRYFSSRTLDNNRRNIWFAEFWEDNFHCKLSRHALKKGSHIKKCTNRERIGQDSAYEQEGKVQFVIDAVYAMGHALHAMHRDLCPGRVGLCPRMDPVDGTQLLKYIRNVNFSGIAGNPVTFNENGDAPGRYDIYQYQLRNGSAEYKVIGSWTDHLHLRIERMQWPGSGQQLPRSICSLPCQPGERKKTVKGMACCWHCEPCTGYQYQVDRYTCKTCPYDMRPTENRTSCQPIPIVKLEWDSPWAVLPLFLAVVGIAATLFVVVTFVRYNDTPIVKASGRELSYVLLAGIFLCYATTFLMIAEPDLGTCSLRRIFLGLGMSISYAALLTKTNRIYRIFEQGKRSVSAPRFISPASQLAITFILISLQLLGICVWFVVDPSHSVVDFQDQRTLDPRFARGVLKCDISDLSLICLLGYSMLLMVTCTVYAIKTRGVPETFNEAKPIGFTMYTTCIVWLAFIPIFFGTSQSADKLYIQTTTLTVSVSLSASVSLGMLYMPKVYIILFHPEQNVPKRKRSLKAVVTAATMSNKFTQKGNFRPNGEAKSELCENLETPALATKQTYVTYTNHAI

[11] = molecular target: T5, Metabotropic glutamate receptor 4; experiment: Agonist activity at mGlu4 in Wistar rat striatum assessed as decrease in corticostriatal glutamatergic excitatory post-synaptic potential by whole cell patch clamp assay
[12] = molecular target: T3, Metabotropic glutamate receptor 7; experiment: Agonist activity at mGlu7 (unknown origin) expressed in HEK293 cells coexpressing chimeric Gq/i protein assessed as increase in intracellular calcium accumulation at 300 uM by Fluo-4 AM dye based fluorescence assay; type: functional, cell-based
[13] = molecular target: T3, Metabotropic glutamate receptor 7; experiment: Agonist activity at mGlu7 (unknown origin) expressed in HEK293 cells coexpressing chimeric Gq/i protein assessed as increase in intracellular calcium accumulation by Fluo-4 AM dye based fluorescence assay; type: functional, cell-based
[14] = molecular target: T4, Metabotropic glutamate receptor 4; experiment: Agonist activity at mGlu4 (unknown origin) expressed in HEK293 cells coexpressing chimeric Gq/i protein assessed as [3H]inositol phosphate accumulation after 30 mins at 100 uM by scintillation and luminescence counting method; type: functional, cell-based; in short: as §3
[15] = molecular target: Metabotropic glutamate receptor 4 (Rattus norvegicus) (UniProt P31423); experiment: Agonist activity at mGlu4 in rat purkinje cells assessed as mean decrease in parallel fiber-induced excitary postsynaptic currents amplitude for first response at 100 uM treated for 5 mins by whole cell patch clamp assay relative to control; type: cell-based; set-up: scale not given: the % may be the effect or the level left
Chain of Metabotropic glutamate receptor 4 (Rattus norvegicus) (P31423 whole entry): as above
In short: (§4)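 Sagittal cerebellar vermis slices (250 μm) from 18−29-day-old rats. Purkinje cells whole-cell clamped at 28−30 °C. Parallel-fiber EPSCs evoked by paired stimuli 40 ms apart; PPF taken as second/first amplitude, averaged per cell. Agonist bath-applied 5 min from a 40 mM water stock. EC50 and Hill coefficient fitted across independent experiments.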

[16] = molecular target: Metabotropic glutamate receptor 4 (Rattus norvegicus) (UniProt P31423); experiment: Agonist activity at mGlu4 in rat purkinje cells assessed as increase in mean paired-pulse facilitation at 100 uM treated for 5 mins by whole cell patch clamp assay relative to control; type: cell-based; in short: as §4
[17] = molecular target: Ionotropic glutamate receptor NMDA1/2B (Rattus norvegicus, UniProt P35439+Q01097); experiment: Antagonist activity at rat GluN1a/mouse GluN2B receptors expressed in Xenopus laevis oocytes assessed as inhibition of L-glutamate/[…] induced current amplitude at holding potential of -60 mV by […]; type: cell-based
[18] = molecular target: Metabotropic glutamate receptor 4 (Rattus norvegicus) (UniProt P31423); experiment: Agonist activity at mGlu4 in rat purkinje cells assessed as mean decrease in parallel fiber-induced excitary postsynaptic currents amplitude for first response treated for 5 mins by whole cell patch clamp assay; type: cell-based; in short: as §4
[19] = molecular target: Glutamate NMDA receptor; Grin1/Grin2a (Rattus norvegicus, UniProt P35439+Q00959); experiment: Antagonist activity at rat GluN1a/GluN2A receptors expressed in Xenopus laevis oocytes assessed as inhibition of L-glutamate/[…] induced current amplitude at holding potential of -60 mV by […]; type: cell-based
[20] = molecular target: Metabotropic glutamate receptor 4 (Rattus norvegicus) (UniProt P31423); experiment: (§5) Agonist activity at mGlu4 assessed as decrease in PF-induced presynaptic calcium amplitude in rat coronal slices by Fluo-4FF-AM dye based fluorescence assay; type: functional
In short: (§6)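 Coronal cerebellar slices (250 μm) from 18−29-day-old rats. Parallel fibers loaded by focal Fluo-4FF-AM (100 μM); recording at least 45 min later at 28−30 °C. Excitation 485 nm, emission 530 nm, photometer in a 20×50 μm window over the molecular layer. ΔF/F bleach-corrected. Agonist bath-applied from a 40 mM water stock; EC50 and Hill coefficient fitted.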

[21] = molecular target: T5, Metabotropic glutamate receptor 4; experiment: as §5; type: functional; in short: as §6
[22] = molecular target: Metabotropic glutamate receptor 4 (Mus musculus, UniProt Q68EF4); experiment: Agonist activity at mGlu4 in C57/Bl6 mouse GP neurons assessed as inhibition of striatopallidal GABAergic inhibitory postsynaptic current amplitude by whole cell patch clamp assay
Chain of Metabotropic glutamate receptor 4 (Mus musculus, UniProt Q68EF4) (Q68EF4 whole entry): as the sequence (P31423 whole entry) above, with A24G, P25S, G280A, M339T, L482R, I705V, G713C, T895A counted along it

[23] = molecular target: Metabotropic glutamate receptor 4 (Mus musculus) (UniProt Q68EF4); experiment: Agonist activity at mGlu4 in C57/Bl6 mouse GP neurons assessed as inhibition of striatopallidal GABAergic inhibitory postsynaptic current amplitude at 3 uM by whole cell patch clamp assay relative to control
Chain of Metabotropic glutamate receptor 4 (Mus musculus) (Q68EF4 whole entry): as the sequence (P31423 whole entry) above, with A24G, P25S, G280A, M339T, L482R, I705V, G713C, T895A counted along it

[24] = molecular target: Metabotropic glutamate receptor 4 (Rattus norvegicus) (UniProt P31423); experiment: Agonist activity at mGlu4 assessed as decrease in PF-induced presynaptic calcium amplitude in rat coronal slices at 100 uM by Fluo-4FF-AM dye based fluorescence assay relative to control; type: functional; set-up: scale not given: the % may be the effect or the level left; in short: as §6
[25] = molecular target: Metabotropic glutamate receptor 4 (Rattus norvegicus) (UniProt P31423); experiment: Agonist activity at mGlu4 in rat purkinje cells assessed as mean decrease in parallel fiber-induced excitary postsynaptic currents amplitude for second response at 100 uM treated for 5 mins by whole cell patch clamp assay relative to control; type: cell-based; set-up: scale not given: the % may be the effect or the level left; in short: as §4

EC50 [2] [µM] | EC50 [3] [µM] | EC50 [4] [µM] | EC50 [5] [µM] | EC50 [8] [µM] | EC50 [13] [µM] | SMILES | Ratio EC50 (Homo sapiens [1]) | Ratio EC50 (Homo sapiens [6]) | further results
5.6 | 1.6 | > 100 | 4 | 3.3 | – | Cc1ccc(C(O)P(=O)(O)CC[C@H](N)C(=O)O)cc1[N+](=O)[O-] (stereo not given in full) | 1.6 | 0.5 | Activity [7]: inactive
125 | – | > 100 | – | – | – | N[C@@H](CCP(=O)(O)C(O)c1cccc(C(=O)O)c1)C(=O)O (stereo not given in full) | 5.8 | – | –
0.51 | 0.38 | 3.6 | – | 0.19 | – | N[C@@H](CCP(=O)(O)C(O)c1csc([N+](=O)[O-])c1)C(=O)O (stereo not given in full) | 3.2 | 2 | EC50 [9]: 418 µM; EC50 [10]: 0.32 µM; EC50 [11]: 9.32 µM
– | – | – | > 100 | 11.6 | – | COc1cc(C(N)P(=O)(O)CC[C@H](N)C(=O)O)cc([N+](=O)[O-])c1O (stereo not given in full) | – | 3 | Activity [12]: inactive
7.8 | 6.5 | 31 | 6.7 | 5.94 | 89 | N[C@@H](CCP(=O)(O)CCC(=O)O)C(=O)O | 1.2 | 1.1 | –
– | – | – | – | – | – | N[C@@H](CCP(=O)(O)C(O)c1ccccc1C(=O)O)C(=O)O (stereo not given in full) | – | – | Activity [14]: inactive
18.5 | 7.6 | – | 30 | 5.6 | > 100 | N[C@@H](CCP(=O)(O)C(O)c1c(F)c(F)c(F)c(F)c1F)C(=O)O (stereo not given in full) | 3.7 | 1.4 | –
5.4 | 32.8 | – | 26 | 4.3 | > 100 | N[C@@H](CCP(=O)(O)C(O)c1cc(O)c(O)c([N+](=O)[O-])c1)C(=O)O (stereo not given in full) | 1.1 | 7.6 | –
0.023 | 0.044 | – | 3.2 to 6.2 | 3.2 | 30 to 100 | N[C@H](C(=O)O)c1ccc(C(=O)O)c(C(=O)O)c1 | 0.012 | 0.014 | –
– | 19.4 | – | – | 0.9 | – | COc1cc(C(O)P(=O)(O)CC[C@H](N)C(=O)O)cc([N+](=O)[O-])c1O (mixture of isomers) | – | – | Activity [15]: 39.2%; Activity [16]: 2.29 to 2.91%; IC50 [17]: 2300 µM; Activity [18]: Dose-dependent effect; IC50 [19]: 1100 µM; Activity [20]: Dose-dependent effect; Imax [20]: 40%; EC50 [21]: 20 µM; EC50 [22]: 0.2 µM; Imax [23]: 40%; Activity [24]: 12.5%; Activity [25]: 26.4%

SMILES | EC50 [2] [µM] | EC50 [3] [µM] | EC50 [4] [µM] | EC50 [5] [µM] | EC50 [8] [µM] | EC50 [13] [µM] | Ratio EC50 (Homo sapiens [1]) | Ratio EC50 (Homo sapiens [6]) | further results
N[C@@H](CCP(=O)(O)C(O)c1ccc([N+](=O)[O-])cc1)C(=O)O (stereo not given in full) | 0.53 | 0.49 | – | 4.6 | 0.64 | > 100 | 1.4 | 0.8 | –
